Results on 46 compounds are retold here after ChEMBL document CHEMBL1138921, “Discovery of 3,5-bis(trifluoromethyl)benzyl L-arylglycinamide based potent CCR2 antagonists” (Bioorg Med Chem Lett, 2006).

Substance-P receptor, sequence (P25103 whole entry): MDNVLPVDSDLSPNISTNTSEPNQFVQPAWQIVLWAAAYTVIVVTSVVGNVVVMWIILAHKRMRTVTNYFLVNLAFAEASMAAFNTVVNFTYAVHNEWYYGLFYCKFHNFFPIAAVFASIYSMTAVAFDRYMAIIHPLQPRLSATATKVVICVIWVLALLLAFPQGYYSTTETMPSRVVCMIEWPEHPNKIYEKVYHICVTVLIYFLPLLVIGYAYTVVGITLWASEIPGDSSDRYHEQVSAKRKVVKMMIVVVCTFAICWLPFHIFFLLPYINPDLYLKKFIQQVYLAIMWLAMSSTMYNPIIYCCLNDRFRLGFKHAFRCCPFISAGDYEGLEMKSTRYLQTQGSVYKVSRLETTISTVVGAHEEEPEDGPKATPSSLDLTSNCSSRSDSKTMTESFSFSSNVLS

In the first test the target is T1, C-C chemokine receptor type 2 (Homo sapiens, UniProt P41597). The experiment in a line: Displacement of [125I]MCP1 from human CCR2 expressed in CHO cells at 1 uM. In kind it is cell-based. Summed up: (§1)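 Competition binding: CHO cells stably expressing human CCR2b (5 × 10⁴) incubated with ¹²⁵I-hMCP-1 (20–50 pM) plus varied unlabeled competitor, 60 min, room temperature, in 50 mM HEPES, 5 mM MgCl₂, 1 mM CaCl₂, pH 7.4. Ended by filtration through polyethyleneimine-soaked GF/B filters, washed with 25 mM HEPES pH 7.5/500 mM NaCl. Values given as IC₅₀ or % inhibition at 1 µM.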
Target sequence in this assay (P41597 whole entry, looked up): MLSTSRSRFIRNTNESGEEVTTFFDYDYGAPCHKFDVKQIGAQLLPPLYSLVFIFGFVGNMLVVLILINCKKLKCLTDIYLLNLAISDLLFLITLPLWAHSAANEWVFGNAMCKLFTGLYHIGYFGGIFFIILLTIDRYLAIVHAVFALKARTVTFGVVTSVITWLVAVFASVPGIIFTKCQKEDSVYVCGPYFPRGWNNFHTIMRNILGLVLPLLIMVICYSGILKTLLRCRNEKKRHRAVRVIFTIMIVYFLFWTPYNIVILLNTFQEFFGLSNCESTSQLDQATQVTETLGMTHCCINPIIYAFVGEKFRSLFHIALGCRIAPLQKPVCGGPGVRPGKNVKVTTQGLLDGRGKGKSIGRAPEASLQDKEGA
Consider `CN(C)CCN[C@H](CN(C)S(=O)(=O)c1cc(C(F)(F)F)cc(C(F)(F)F)c1)c1ccccc1`, for which the inhibition was 0%.

`CC(=O)N(Cc1cc(C(F)(F)F)cc(C(F)(F)F)c1)C[C@@H](NCCN(C)C)c1ccccc1` came in with an inhibition of 4%.

Consider `O=C(NCc1cc(C(F)(F)F)cc(C(F)(F)F)c1)[C@@H](NCCCN1CCCCC1)c1ccccc1`, for which the inhibition turned out to be 26%.

`CN(C)CCN[C@H](COCc1cc(C(F)(F)F)cc(C(F)(F)F)c1)c1ccccc1` showed an inhibition of 6%.

Consider `CN(C)CCNC(C(=O)NCc1cc(C(F)(F)F)cc(C(F)(F)F)c1)c1ccc(F)c(F)c1` (centres undefined), for which the inhibition turned out to be 33%.

In turn, `CN(C)CCN[C@@H](C(=O)NCc1cc(C(F)(F)F)cc(C(F)(F)F)c1)c1ccc(F)cc1` gave an inhibition of 8%.

`CN(C)CCN[C@H](CNS(=O)(=O)c1cc(C(F)(F)F)cc(C(F)(F)F)c1)c1ccccc1` yielded an inhibition of 0%.

In turn, `CN(C)CCN[C@H](C(=O)NCc1cc(C(F)(F)F)cc(C(F)(F)F)c1)C1CCCCC1` registered an inhibition of 9%.

Compound `CC(C)CCNC(C(=O)NCc1cc(C(F)(F)F)cc(C(F)(F)F)c1)c1ccccc1` (centres undefined) yielded an inhibition of 0%.

Take `CN(C)CCN[C@H](C(=O)NCc1ccc(C(F)(F)F)cc1)c1ccccc1`: the inhibition came to 7%.

As to `CN(C)CCN[C@H](C(=O)N(C)Cc1cc(C(F)(F)F)cc(C(F)(F)F)c1)c1ccccc1`, the inhibition was 20%.

For the compound `CC(NC(=O)[C@@H](NCCN(C)C)c1ccccc1)c1cc(C(F)(F)F)cc(C(F)(F)F)c1` (some centres undefined), the inhibition stood at 28%.

`CN(C)CCNCC(=O)NCc1cc(C(F)(F)F)cc(C(F)(F)F)c1`: the inhibition came to 0%.

In the case of `COCCNC(C(=O)NCc1cc(C(F)(F)F)cc(C(F)(F)F)c1)c1ccccc1` (centres undefined), the inhibition worked out at 0%.

The compound `COc1ccc([C@H](NCCN(C)C)C(=O)NCc2cc(C(F)(F)F)cc(C(F)(F)F)c2)cc1` came in with an inhibition of 47%.

Regarding `NCCNC(C(=O)NCc1cc(C(F)(F)F)cc(C(F)(F)F)c1)c1ccccc1` (centres undefined), the inhibition came out at 14%.

Turning to `CN(C)CCN[C@@H](Cc1ccc(F)cc1)C(=O)NCc1cc(C(F)(F)F)cc(C(F)(F)F)c1`, the inhibition amounted to 1%.

Compound `CN(C)CCNC(C(=O)NCc1cc(C(F)(F)F)cc(C(F)(F)F)c1)c1cccc(Br)c1` (centres undefined) displayed an inhibition of 17%.

`CN(C)CCNC(C(=O)NCc1cc(C(F)(F)F)cc(C(F)(F)F)c1)c1ccc(Br)cc1` (centres undefined) yielded an inhibition of 25%.

`CN(C)CCN[C@H](C(=O)NCc1cccc(C(F)(F)F)c1)c1ccccc1` displayed an inhibition of 5%.

Compound `CN(C)CCN[C@H](CNC(=O)c1cc(C(F)(F)F)cc(C(F)(F)F)c1)c1ccccc1` came in with an inhibition of 0%.

Compound `Cc1cc(C)cc(CNC(=O)[C@@H](NCCN(C)C)c2ccccc2)c1` returned an inhibition of 0%.

In turn, `CN(C)CCN[C@H](C(=O)NCc1ccccc1C(F)(F)F)c1ccccc1` displayed an inhibition of 1%.

In the case of `CN(C)CCN[C@H](CN(Cc1cc(C(F)(F)F)cc(C(F)(F)F)c1)S(C)(=O)=O)c1ccccc1`, the inhibition was 0%.

The subject of a further test is Monocyte. The experiment in a line: Inhibition of MCP1-induced chemotaxis of human monocytes. In kind it is functional, cell-based. Summed up:
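Human monocytes loaded with Calcein-AM in Hanks' buffer with 0.01% BSA, 37 °C, 30 min, then washed and resuspended in phenol red-free RPMI 1640 with 0.01% BSA. Migration toward MCP-1 measured in disposable 96-well chemotaxis plates (5.7 mm diameter wells), 1.5 × 10⁵ cells/well.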
As for `O=C(/C=C/c1ccc(Cl)c(Cl)c1)NCCCCCN1CCC(c2c[nH]c3ccc(O)cc23)CC1`, the Kb was 25 nM.

`O=C(NC(=O)c1ccc2nccnc2c1)Nc1cccc(-c2ccccc2)c1`: the midpoint of inhibition, the IC50, lay at 60 nM. This counts as double-digit nanomolar.

`O=C(O)c1cc2cc(O)ccc2n1Cc1ccc(Cl)c(Cl)c1` showed an IC50 of 60 nM.

With `Cc1ccc2c(c1)C1(CCN(CCc3coc(-c4ccc(F)cc4)n3)CC1)OC(=O)N2`, the IC50 stood at 1000 nM.

In a further test the target is T1, C-C chemokine receptor type 2. Description: Displacement of [125I]MCP1 from human CCR2 expressed in CHO cells. In kind it is cell-based. Summed up: as §1
In turn, `CN(C)CCNC(C(=O)NCc1cc(C(F)(F)F)cc(C(F)(F)F)c1)c1ccco1` (centres undefined) registered an IC50 of 592 nM.

`CN(C)CCN[C@H](C(=O)NCc1cc(C(F)(F)F)cc(C(F)(F)F)c1)c1ccc(F)cc1` showed an IC50 of 770 nM.

Take `CN(C)CCN[C@@H](C(=O)NCc1cc(C(F)(F)F)cc(C(F)(F)F)c1)c1cccs1`: the IC50 stood at 865 nM. The IC50 values of the last two compounds are within 1.5-fold of each other.

The compound `CN(C)CCN[C@H](C(=O)NCc1cc(C(F)(F)F)cc(C(F)(F)F)c1)c1ccsc1` registered an IC50 of 424 nM. Compared with the last compound, the IC50 is about 2-fold lower.

On to `CN(C)CCNC(C(=O)NCc1cc(C(F)(F)F)cc(C(F)(F)F)c1)c1ccc(Cl)cc1` (centres undefined), for which the concentration for half-maximal inhibition (IC50) was found to be 1100 nM.

For the compound `CC1CCCCN1CCN[C@H](C(=O)NCc1cc(C(F)(F)F)cc(C(F)(F)F)c1)c1ccccc1` (some centres undefined), the IC50 came out at 838 nM.

`O=C(NCc1cc(C(F)(F)F)cc(C(F)(F)F)c1)C(NCCN1CCOCC1)c1ccccc1` (centres undefined) gave an IC50 of 575 nM.

Compound `O=C(O)c1cc2cc(O)ccc2n1Cc1ccc(Cl)c(Cl)c1` gave a Ki of 29 nM.

Turning to `Nc1ccc(C(F)(F)F)cc1C(=O)NCC(=O)NCC1CCN(Cc2ccc(Cl)cc2)CC1`, the IC50 is 200 nM. This counts as sub-micromolar.

`Cc1ccc2c(c1)C1(CCN(CCc3coc(-c4ccc(F)cc4)n3)CC1)OC(=O)N2` gave an IC50 of 32 nM.

`O=C(NCc1cc(C(F)(F)F)cc(C(F)(F)F)c1)C(NCCN1CCCCC1)c1ccccc1` (centres undefined): the IC50 was 342 nM.

Compound `O=C(NCc1cc(C(F)(F)F)cc(C(F)(F)F)c1)C(NCCN1CCCC1)c1ccccc1` (centres undefined) displayed an IC50 of 521 nM.

`O=C(NCc1cc(C(F)(F)F)cc(C(F)(F)F)c1)[C@@H](NCCN1CCCCC1)c1ccccc1` registered an IC50 of 219 nM.

The compound `CN(C)CCNC(C(=O)NCc1cc(C(F)(F)F)cc(C(F)(F)F)c1)c1ccccc1` (centres undefined) returned an IC50 of 1480 nM.

`O=C(NCc1cc(C(F)(F)F)cc(C(F)(F)F)c1)[C@@H](NCCN1CCCCCC1)c1ccccc1` gave an IC50 of 400 nM.

The compound `O=C(NCc1cc(C(F)(F)F)cc(C(F)(F)F)c1)[C@@H](NCCN1CCCCC1)c1ccc(F)cc1` returned an IC50 of 175 nM. Against the preceding compound, the IC50 is about 2.3-fold lower.

For the compound `CCN(CC)CCNC(C(=O)NCc1cc(C(F)(F)F)cc(C(F)(F)F)c1)c1ccccc1` (centres undefined), the IC50 amounted to 678 nM.

Regarding `O=C(NCc1cc(C(F)(F)F)cc(C(F)(F)F)c1)[C@@H](NCCN1CCC(c2ccccc2)CC1)c1ccccc1`, the IC50 was 822 nM.

Compound `CN(C)CCN[C@H](C(=O)NCc1cc(C(F)(F)F)cc(C(F)(F)F)c1)c1ccccc1` showed an IC50 of 1000 nM.

`CC1CCN(CCN[C@H](C(=O)NCc2cc(C(F)(F)F)cc(C(F)(F)F)c2)c2ccccc2)CC1` displayed an IC50 of 756 nM.

A further test addresses Substance-P receptor (Homo sapiens, UniProt P25103). Description: Binding affinity to human NK1 receptor.
With `CN(C)CCN[C@H](C(=O)NCc1cc(C(F)(F)F)cc(C(F)(F)F)c1)c1ccc(F)cc1`, the half-maximal inhibitory concentration (IC50) turned out to be 650 nM.
